This note sets out measurements from ChEMBL document CHEMBL1909630, “Azaxanthene based selective glucocorticoid receptor modulators: design, synthesis, and pharmacological evaluation of (S)-4-(5-(1-((1,3,4-thiadiazol-2-yl)amino)-2-methyl-1-oxopropan-2-yl)-5H-chromeno[2,3-b]pyridin-2-yl)-2-fluoro-N,N-dimethylbenzamide (BMS-776532) and its methylene homologue …” (J Med Chem, 2011).

Activity calls are given as the source filed them. The calls are words filed in the database; no cut-off is given here.

In test [1] the test system is Blood. Briefly: Antiinflammatory activity in human whole blood assessed as inhibition of LPS-induced TNFalpha production after overnight incubation by ELISA relative to Dexamethasone. Format: functional. The essentials: (§1)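 Whole blood from two donors per experiment was collected into ACD-A. Compounds were added and the blood was incubated about 20 h at 37 °C under 5% CO2. Blood was then stimulated for 5 h with LPS (final 100 ng/mL, for TNFα) or IL-1β (final 10 ng/mL, for IL-8). Plasma TNFα or IL-8 was measured by ELISA. Efficacy was expressed as % of dexamethasone, and values are means of at least two experiments.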

Test [2] concerns Blood. In words: Antiinflammatory activity in human whole blood assessed as inhibition of TNF-alpha-induced IL-8 production after overnight incubation by ELISA relative to dexamethasone. The class given is functional.
Test [3] has as its system Blood. Briefly: Antiinflammatory activity in human whole blood assessed as inhibition of IL-1beta-induced IL-8 production after overnight incubation by ELISA. Format: functional, tissue-based. The essentials:
as §1

The subject of test [4] is Rattus norvegicus. In words: Antiinflammatory activity in Freund's complete adjuvant-induced Lewis rat arthritis model assessed as reduction in paw swelling at 5 mg/kg/day, po qd for 21 days. The class given is functional, organism-based. The gist of the method:
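Male Lewis rats were inoculated with Mycobacterium butyricum in incomplete Freund's adjuvant. Oral dosing was daily and preventative, running from day 0 to day 21. Onset and progression of arthritis were followed, and ED50 was estimated from the dose response.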

Test [5] concerns Blood. Briefly: Antiinflammatory activity in human whole blood assessed as inhibition of TNF-alpha-induced IL-8 production after overnight incubation by ELISA. The class given is functional, tissue-based.
The subject of a further test is SAOS-2. Briefly: Induction of alkaline phosphatase expression in human Saos2 cells after 3 days by spectrophotometry. The class given is cell-based. To be noted: SAOS-2, 72 h.
The test system of test [6] is MG-63. In words: Induction of glutamine synthase expression in human MG63 cells after overnight incubation by spectrophotometry relative to prednisolone. The class given is cell-based.
In test [7] the test system is Blood. Briefly: Antiinflammatory activity in human whole blood assessed as inhibition of LPS-induced TNFalpha production after overnight incubation by ELISA. Format: functional, tissue-based. The gist of the method: as §1
Test [8] deals with Rattus norvegicus. Briefly: Antiinflammatory activity in Sprague-Dawley rat assessed as carrageenan-induced paw edema at 30 mg/kg, po administered as a single dose 2 hrs before carrageenan challenge measured 4 hrs post carrageenan challenge by plethysmometry relative to control.
Test [9] deals with T1, Mineralocorticoid receptor (Homo sapiens, UniProt P08235).
T1 sequence (P08235 whole entry): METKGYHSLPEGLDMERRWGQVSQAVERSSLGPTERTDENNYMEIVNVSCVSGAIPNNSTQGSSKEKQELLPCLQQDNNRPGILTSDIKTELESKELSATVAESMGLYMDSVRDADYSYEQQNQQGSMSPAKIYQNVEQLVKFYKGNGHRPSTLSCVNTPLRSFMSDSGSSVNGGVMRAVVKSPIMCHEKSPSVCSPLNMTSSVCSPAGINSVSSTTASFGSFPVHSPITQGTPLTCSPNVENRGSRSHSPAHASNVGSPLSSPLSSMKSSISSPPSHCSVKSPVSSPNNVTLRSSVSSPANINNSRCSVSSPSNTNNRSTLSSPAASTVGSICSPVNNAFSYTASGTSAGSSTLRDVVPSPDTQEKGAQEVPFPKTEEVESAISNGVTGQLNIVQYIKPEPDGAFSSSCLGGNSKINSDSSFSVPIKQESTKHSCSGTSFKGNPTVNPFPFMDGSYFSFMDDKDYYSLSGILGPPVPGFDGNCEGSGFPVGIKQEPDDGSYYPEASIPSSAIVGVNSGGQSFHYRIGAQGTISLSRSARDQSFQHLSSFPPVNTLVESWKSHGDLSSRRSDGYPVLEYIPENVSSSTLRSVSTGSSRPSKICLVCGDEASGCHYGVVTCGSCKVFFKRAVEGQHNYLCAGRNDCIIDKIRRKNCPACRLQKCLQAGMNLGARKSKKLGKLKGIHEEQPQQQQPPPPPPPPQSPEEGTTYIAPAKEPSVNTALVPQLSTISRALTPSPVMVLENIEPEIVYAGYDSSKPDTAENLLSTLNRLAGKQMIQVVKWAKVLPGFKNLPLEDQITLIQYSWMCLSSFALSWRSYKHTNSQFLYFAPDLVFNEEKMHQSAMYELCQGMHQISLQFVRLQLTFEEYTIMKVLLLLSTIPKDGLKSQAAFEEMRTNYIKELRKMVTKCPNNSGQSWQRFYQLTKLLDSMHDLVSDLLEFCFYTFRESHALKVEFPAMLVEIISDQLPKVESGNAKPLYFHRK
In words: Agonist activity at human mineralocorticoid receptor expressed in human A549 cells by fluorescence polarization assay. Format: functional, cell-based.

The test system of test [10] is Blood. Briefly: Antiinflammatory activity in human whole blood assessed as inhibition of IL-1beta-induced IL-8 production after overnight incubation by ELISA relative to Dexamethasone. Format: functional. The essentials:
as §1

Test [11] concerns MG-63. In words: Induction of glutamine synthase expression in human MG63 cells after overnight incubation by spectrophotometry. Format: cell-based.
For test [12], the target named is T2, Glucocorticoid receptor (Homo sapiens, UniProt P04150).
T2 sequence (P04150 whole entry): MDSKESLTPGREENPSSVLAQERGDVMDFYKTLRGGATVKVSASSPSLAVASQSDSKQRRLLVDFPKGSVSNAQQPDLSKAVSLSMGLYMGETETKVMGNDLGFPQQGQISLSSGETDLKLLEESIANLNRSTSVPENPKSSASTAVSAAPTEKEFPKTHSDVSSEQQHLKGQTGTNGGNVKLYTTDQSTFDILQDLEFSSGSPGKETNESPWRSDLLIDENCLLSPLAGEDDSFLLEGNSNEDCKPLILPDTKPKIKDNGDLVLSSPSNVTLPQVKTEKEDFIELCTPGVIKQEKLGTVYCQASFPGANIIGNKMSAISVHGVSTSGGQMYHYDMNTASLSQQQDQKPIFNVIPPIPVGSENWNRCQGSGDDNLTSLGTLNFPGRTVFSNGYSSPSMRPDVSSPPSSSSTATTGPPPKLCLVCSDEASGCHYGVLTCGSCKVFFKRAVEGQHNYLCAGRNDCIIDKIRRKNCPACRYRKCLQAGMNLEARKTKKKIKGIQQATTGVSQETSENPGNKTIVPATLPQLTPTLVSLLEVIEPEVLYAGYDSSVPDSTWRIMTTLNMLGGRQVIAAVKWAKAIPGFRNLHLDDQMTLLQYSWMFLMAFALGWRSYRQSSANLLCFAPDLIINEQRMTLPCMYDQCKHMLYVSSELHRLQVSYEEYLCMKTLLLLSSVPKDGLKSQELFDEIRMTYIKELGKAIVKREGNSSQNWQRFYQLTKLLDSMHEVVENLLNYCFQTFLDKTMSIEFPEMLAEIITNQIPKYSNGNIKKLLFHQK
In words: Transrepression activity at glucocorticoid receptor alpha in IL-1beta-stimulated human A549 cells assessed as inhibition of NFkappaB-dependent E-selectin transcription by luciferase reporter gene assay. The class given is cell-based.

Test [13] concerns the target T2, Glucocorticoid receptor. In words: Transactivation activity at GR-alpha in human NP1 Hela cells assessed as induction of GAL4-DBD after 20 hrs by luciferase reporter gene assay. The class given is cell-based.
The target in another test is T3, Androgen receptor (Homo sapiens, UniProt P10275).
T3 sequence (P10275 whole entry): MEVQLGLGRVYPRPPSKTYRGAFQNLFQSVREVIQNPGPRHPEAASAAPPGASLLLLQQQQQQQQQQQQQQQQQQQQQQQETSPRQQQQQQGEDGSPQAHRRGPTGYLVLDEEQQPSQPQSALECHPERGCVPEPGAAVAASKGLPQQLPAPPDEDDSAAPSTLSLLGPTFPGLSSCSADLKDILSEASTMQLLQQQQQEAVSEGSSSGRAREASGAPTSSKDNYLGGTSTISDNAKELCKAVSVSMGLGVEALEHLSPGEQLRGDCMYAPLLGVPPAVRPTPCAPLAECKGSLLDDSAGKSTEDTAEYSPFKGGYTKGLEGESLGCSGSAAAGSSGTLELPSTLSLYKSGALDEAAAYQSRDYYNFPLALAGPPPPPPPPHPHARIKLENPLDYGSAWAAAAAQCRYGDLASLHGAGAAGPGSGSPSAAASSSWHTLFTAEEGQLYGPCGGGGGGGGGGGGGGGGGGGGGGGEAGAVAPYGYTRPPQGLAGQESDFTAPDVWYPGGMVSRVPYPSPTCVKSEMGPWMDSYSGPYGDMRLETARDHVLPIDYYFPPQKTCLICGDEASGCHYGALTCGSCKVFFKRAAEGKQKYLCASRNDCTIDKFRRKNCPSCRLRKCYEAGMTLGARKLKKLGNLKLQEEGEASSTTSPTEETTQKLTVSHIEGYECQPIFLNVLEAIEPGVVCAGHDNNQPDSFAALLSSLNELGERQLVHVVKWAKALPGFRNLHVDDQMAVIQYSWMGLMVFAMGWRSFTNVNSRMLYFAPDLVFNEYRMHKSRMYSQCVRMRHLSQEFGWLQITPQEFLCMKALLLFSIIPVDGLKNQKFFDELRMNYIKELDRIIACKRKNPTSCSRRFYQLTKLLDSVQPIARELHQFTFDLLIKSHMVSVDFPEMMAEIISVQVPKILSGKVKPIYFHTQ
Briefly: Displacement of fluorescently labeled ligand from androgen receptor by fluorescence polarization assay. The gist of the method: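 Binding was measured by fluorescence polarization competition between compound and a fluorescent ligand for full-length receptor or ligand-binding domain. Values are means of at least two experiments.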

In test [14] the target is T2, Glucocorticoid receptor. Briefly: Transactivation activity at glucocorticoid receptor alpha human 13D3/Huh7 cells assessed as induction of TAT activity after 4 hrs by spectrophotometry. The class given is cell-based, Huh-7.
Test [15] has as its target T2, Glucocorticoid receptor. In words: Transrepression activity at glucocorticoid receptor alpha in phorbol myristate acetate-stimulated human A549 cells assessed as inhibition of AP1 response element by luciferase reporter gene assay. The class given is cell-based.
The target of test [16] is T2, Glucocorticoid receptor. Briefly: Displacement of GS-red from glucocorticoid receptor by fluorescence polarization assay.
The target in a further test is T4, Progesterone receptor (Homo sapiens, UniProt P06401).
T4 sequence (P06401 whole entry): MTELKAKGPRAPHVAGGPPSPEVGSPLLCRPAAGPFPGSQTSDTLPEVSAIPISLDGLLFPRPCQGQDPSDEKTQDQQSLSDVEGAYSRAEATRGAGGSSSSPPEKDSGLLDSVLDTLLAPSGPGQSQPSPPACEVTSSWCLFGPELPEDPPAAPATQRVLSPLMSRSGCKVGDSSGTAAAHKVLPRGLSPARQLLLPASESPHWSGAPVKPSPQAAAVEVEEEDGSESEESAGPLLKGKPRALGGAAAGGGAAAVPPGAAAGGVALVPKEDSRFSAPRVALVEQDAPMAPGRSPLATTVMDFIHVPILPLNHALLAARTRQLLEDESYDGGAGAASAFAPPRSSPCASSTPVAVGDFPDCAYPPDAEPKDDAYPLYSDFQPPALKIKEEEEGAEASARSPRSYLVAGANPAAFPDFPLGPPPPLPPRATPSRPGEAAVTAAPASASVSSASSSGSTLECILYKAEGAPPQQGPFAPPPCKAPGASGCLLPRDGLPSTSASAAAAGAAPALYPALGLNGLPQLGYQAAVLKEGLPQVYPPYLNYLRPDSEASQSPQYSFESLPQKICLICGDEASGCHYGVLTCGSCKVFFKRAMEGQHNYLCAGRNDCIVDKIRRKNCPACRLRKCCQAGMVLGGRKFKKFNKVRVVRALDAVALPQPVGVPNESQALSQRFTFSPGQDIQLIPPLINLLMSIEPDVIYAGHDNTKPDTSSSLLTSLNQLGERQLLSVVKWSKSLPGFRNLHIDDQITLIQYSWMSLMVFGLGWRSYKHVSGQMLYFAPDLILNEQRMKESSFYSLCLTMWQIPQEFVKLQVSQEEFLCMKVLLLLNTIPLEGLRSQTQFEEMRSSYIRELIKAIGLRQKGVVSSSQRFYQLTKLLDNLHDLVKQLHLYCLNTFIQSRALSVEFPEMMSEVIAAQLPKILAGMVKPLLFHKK
Briefly: Displacement of fluorescently labeled ligand from progesterone receptor by fluorescence polarization assay.

Test [17] deals with T2, Glucocorticoid receptor. In words: Transactivation activity at GR-alpha in human NP1 Hela cells assessed as inhibition of GAL4-DBD after 20 hrs by luciferase reporter gene assay. The class given is cell-based.

Take `C[C@]12C=CC(=O)C=C1CC[C@@H]1[C@@H]2[C@@H](O)C[C@@]2(C)[C@H]1CC[C@]2(O)C(=O)CO` [PREDNISOLONE]: the Imax in the test with Blood [1], in the test with Blood [2] and with Blood [10] was 94% throughout. The EC50 amounted to 0.104 µM with Blood [3]; 0.124 µM in the test with Blood [5]; 0.089 µM with Blood [7]; 0.002 µM in test [9]; 0.019 µM in the test with MG-63 [11]. Further, the outcome in the test on Rattus norvegicus [4] was Active. Also, the values for the Emax in the test on SAOS-2 and in the test with MG-63 [6] were 68% and 100%, respectively. In addition, the level, % of control at 30 mg/kg in the test on Rattus norvegicus [8] amounted to 49%.
Regarding `CCCc1ccc(-c2ccc3c(n2)Oc2ccccc2[C@H]3C(C)(C)C(=O)Nc2nncs2)cc1`, the EC50 amounted to 0.0297 µM on Glucocorticoid receptor [12]; 0.126 µM at Glucocorticoid receptor [13]; 0.823 µM on Glucocorticoid receptor [14]; 0.0151 µM on Glucocorticoid receptor [15]; 0.036 µM at Glucocorticoid receptor [17]. Further, the Ki on Androgen receptor is more than 5 µM; at Glucocorticoid receptor [16], 0.0024 µM; on Progesterone receptor, 0.285 µM.
